From ChEMBL document CHEMBL3632470, “Antimalarial and Antiproliferative Cassane Diterpenes of Caesalpinia sappan” (J Nat Prod, 2015)

Tests used:
[1] = test system: Plasmodium falciparum; experiment: Antimalarial activity against chloroquine-resistant Plasmodium falciparum K1 by microculture radioisotope technique; type: functional, organism-based
Outline: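 Microculture radioisotope technique on P. falciparum K1 (multidrug-resistant strain), parasites kept in continuous culture. Three replications per experiment. IC50 reported as mean ± SD of triplicate experiments.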

[2] = test system: KB; experiment: Cytotoxicity against human KB cells after 48 hrs by MTT assay; type: functional, cell-based
Outline: (§1)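 Cells grown in DMEM with 10% FBS, seeded at 6 × 10^4 cells/mL per well. Compounds in DMSO added at five concentrations, each in triplicate. Incubated 48 h at 37 °C in 5% CO2, then MTT (4 mg/mL) for another 4 h. Cells lysed in DMSO, absorbance read at 570 nm. At least three independent experiments.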

[3] = test system: HT-29; experiment: Cytotoxicity against human HT-29 cells after 48 hrs by MTT assay; type: functional, cell-based; details: HT-29, 48 h; outline: as §1

| Structure (SMILES) | IC50 [1] | IC50 [2] | IC50 [3] |
| --- | --- | --- | --- |
| CCO[C@@]12C[C@H]3[C@@H](CC[C@H]4C5(C(=O)OC)CCCC34C(OC)OC5)[C@@H](C)C1=CC(=O)O2 (stereo not given in full) | 15.7 µM | – | – |
| COC(=O)C12CCCC3(C(OC)OC1O)[C@H]1C[C@@]4(O)OC(=O)C=C4[C@H](C)[C@@H]1CC[C@@H]23 (stereo not given in full) | 0.52 µM | – | – |
| CCO[C@@]12C[C@H]3[C@@H](CC[C@H]4C5(C(=O)OC)CCCC34C(OC)O[C@@H]5OC)[C@@H](C)C1=CC(=O)O2 (stereo not given in full) | 28.4 µM | – | – |
| CCOC1OCC2(C(=O)OC)CCCC13[C@H]1C[C@@]4(OC)OC(=O)C=C4[C@H](C)[C@@H]1CC[C@@H]23 (stereo not given in full) | 19.2 µM | – | – |
| CCO[C@@]12C[C@H]3[C@@H](CCC4C(C(=O)OC)(C(=O)OC)CCC[C@@]43C=O)[C@@H](C)C1=CC(=O)O2 (stereo not given in full) | 38.9 µM | – | – |
| CCO[C@@H]1OC(OC)C2(C(=O)OC)CCCC13[C@H]1C[C@@]4(OCC)OC(=O)C=C4[C@H](C)[C@@H]1CC[C@@H]23 (stereo not given in full) | 34.8 µM | – | – |
| CCO[C@H]1OC(OC)C23CCCC1(C(=O)OC)[C@@H]2CC[C@H]1[C@@H](C)C2=CC(=O)O[C@]2(OCC)C[C@@H]13 (stereo not given in full) | 32.1 µM | – | – |
| CCO[C@@]12C[C@H]3[C@@H](CCC4[C@](C)(C(=O)OC)CCC[C@@]43C(=O)O)[C@@H](C)C1=CC(=O)O2 (stereo not given in full) | 41.2 µM | – | – |
| CCO[C@@]12C[C@H]3[C@@H](CCC4[C@](C)(C(=O)OC)CCC[C@@]43C=O)[C@@H](C)C1=CC(=O)O2 (stereo not given in full) | 29.7 µM | 7.4 µM | – |
| COC(=O)C12CCCC3([C@H](O)OC1)[C@H]1C[C@@]4(O)OC(=O)C=C4[C@H](C)[C@@H]1CC[C@@H]23 (stereo not given in full) | 0.78 µM | – | – |
| COC(=O)[C@]1(C)CCC[C@@]2(CO)C1CC[C@H]1[C@@H](C)C3=CC(=O)O[C@]3(O)C[C@@H]12 (stereo not given in full) | 2.5 µM | – | – |
| CCO[C@@]12C[C@H]3[C@@H](CC[C@H]4C5(C(=O)OC)CCCC34[C@H](O)OC5)[C@@H](C)C1=CC(=O)O2 (stereo not given in full) | 7.4 µM | – | – |
| COc1cccc2c1C(=O)c1c(O)c3c(c(O)c1C2=O)C[C@@](O)(C(=O)CO)C[C@@H]3O[C@H]1C[C@H](N)[C@H](O)[C@H](C)O1 [DOXORUBICIN] | – | 1.4 µM | 680 nM |
